Our source for the Activity values is ChEMBL document CHEMBL1142216, “Clinical prediction tool to identify patients with Pseudomonas aeruginosa respiratory tract infections at greatest risk for multidrug resistance” (2007).

What all share (type): functional
Experiment [1] deals with Pseudomonas aeruginosa. In words: Antibiotic susceptibility by resistance against Pseudomonas aeruginosa from samples collected from patients. In short, it runs like this:
(§1)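 Clinical P. aeruginosa respiratory isolates from hospitalized patients. Susceptibility testing was done by the hospital microbiology laboratory using Kirby-Bauer disk diffusion and interpreted by Clinical and Laboratory Standards Institute guidelines. Laboratory-reported susceptibilities and MICs were abstracted retrospectively. Isolates were grouped overall and by resistance to at least four drug classes (MDR versus non-MDR).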

Experiment [2] relates to Pseudomonas aeruginosa. In words: Antibiotic susceptibility by resistance against MDR Pseudomonas aeruginosa from samples collected from patients. In short, it runs like this:
as §1

Experiment [3] concerns Pseudomonas aeruginosa. In words: Antibiotic susceptibility by resistance against non-MDR Pseudomonas aeruginosa from samples collected from patients. In a few lines:
as §1

Take `NC[C@H]1O[C@H](O[C@H]2[C@H](O)[C@@H](O[C@H]3O[C@H](CO)[C@@H](O)[C@H](N)[C@H]3O)[C@H](N)C[C@@H]2N)[C@H](N)C[C@@H]1O` [TOBRAMYCIN]: the Activity in the experiment with Pseudomonas aeruginosa [1] is recorded as 67.5%; in the experiment on Pseudomonas aeruginosa [2] it was 36.9%; in the experiment on Pseudomonas aeruginosa [3] it was 83.8%.

Regarding `C[C@@H](O)[C@H]1C(=O)N2C(C(=O)O)=C(S[C@@H]3CN[C@H](C(=O)N(C)C)C3)[C@H](C)[C@H]12` [MEROPENEM], the Activity was determined as 56.1% in the experiment on Pseudomonas aeruginosa [1], 17.2% in the experiment with Pseudomonas aeruginosa [2] and 76.9% in the experiment with Pseudomonas aeruginosa [3].

On to `C[C@H]1[C@H](NC(=O)/C(=N\OC(C)(C)C(=O)O)c2csc(N)n2)C(=O)N1S(=O)(=O)O` [AZTREONAM], for which the values for the Activity with Pseudomonas aeruginosa [1], in the experiment on Pseudomonas aeruginosa [2] and in the experiment on Pseudomonas aeruginosa [3] were 58.1%, 18.9% and 79%, respectively.

As for `CO/N=C(\C(=O)N[C@@H]1C(=O)N2C(C(=O)[O-])=C(C[N+]3(C)CCCC3)CS[C@H]12)c1csc(N)n1` [CEFEPIME], the values for the Activity with Pseudomonas aeruginosa [1], in the experiment with Pseudomonas aeruginosa [2] and with Pseudomonas aeruginosa [3] were 81.8%, 52.5% and 97.4%, respectively.

As to `NCC[C@H](O)C(=O)N[C@@H]1C[C@H](N)[C@@H](O[C@H]2O[C@H](CN)[C@@H](O)[C@H](O)[C@H]2O)[C@H](O)[C@H]1O[C@H]1O[C@H](CO)[C@@H](O)[C@H](N)[C@H]1O` [AMIKACIN], the Activity in the experiment with Pseudomonas aeruginosa [1] turned out to be 90.9%; with Pseudomonas aeruginosa [2], 82%; in the experiment with Pseudomonas aeruginosa [3] it was 95.6%.

In the case of `O=C(O)c1cn(C2CC2)c2cc(N3CCNCC3)c(F)cc2c1=O` [CIPROFLOXACIN], the Activity in the experiment on Pseudomonas aeruginosa [1] turned out to be 42.5%; with Pseudomonas aeruginosa [2], 3.3%; with Pseudomonas aeruginosa [3], 63.3%.
